In data set [1] the test system is Rattus norvegicus. The data set is described as follows: Increase in prolactin level in Wistar rat plasma at 7.5 mg/kg, ip after 1 hr relative to control. It counts as functional, organism-based. Also on record: dose 7.5 mg/kg. The method, boiled down: (§1)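 Male Wistar rats (150–230 g), four per group, dosed ip in 1% lactic acid vehicle. Blood taken from the orbital vein under light ether anesthesia before dosing and 1 and 2 h after. EDTA plasma was separated at 1600g for 20 min and frozen at -78 °C. Prolactin was measured by double-antibody rat prolactin RIA, compared with vehicle and time 0 (t test).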

Data set [2] has as its system Rattus norvegicus. Put plainly: Increase in prolactin level in Wistar rat plasma at 7.5 mg/kg, ip after 2 hrs relative to control. Type of data set: functional, organism-based. Also on record: dose 7.5 mg/kg. The method in brief:
as §1

The subject of data set [3] is Rattus norvegicus. Put plainly: Toxicity assessed as induction of cataleptic extrapyramidal symptoms in Wistar rat at 7.5 mg/kg, ip after 2 hrs by wall descending test. Conditions: in vivo. Also on record: dose 7.5 mg/kg, route intraperitoneal. It counts as organism-based. The method, boiled down: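 Male Wistar rats (150–230 g), six per group, dosed ip in 1% lactic acid. Wall descending test: time for a rat hanging on the cage wall to move its hind legs and reach the floor, capped at 120 s. Rats were tested individually, every 30 min up to 420 min. Sedation was scored double-blind at the same time points.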

Data set [4] has as its system Rattus norvegicus. The data set is described as follows: Increase in prolactin level in Wistar rat plasma at 5 mg/kg, ip after 1 hr relative to control. It counts as functional, organism-based. Also on record: dose 5 mg/kg. The method, boiled down:
(§2)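 Male Wistar rats (150–230 g; four/group) received drug ip in 1% lactic acid, with a vehicle control group. Orbital-vein blood was taken under light ether anesthesia before dosing and at 1 and 2 h, collected into EDTA on ice. Plasma was spun at 1600g for 20 min and frozen at -78 °C. Prolactin was measured by double-antibody rat prolactin RIA. Comparison was by t test against control and time 0.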

Data set [5] concerns Rattus norvegicus. Put plainly: Increase in prolactin level in Wistar rat plasma at 5 mg/kg, ip after 2 hrs relative to control. Type of data set: functional, organism-based. Also on record: dose 5 mg/kg. The method, boiled down: as §2
Data set [6] has as its system Rattus norvegicus. The data set is described as follows: Toxicity assessed as induction of cataleptic extrapyramidal symptoms in Wistar rat at 5 mg/kg, ip after 2 hrs by wall descending test. It counts as organism-based. Also on record: dose 5 mg/kg, route intraperitoneal. Conditions: in vivo. The method, boiled down:
(§3)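 Rats (six/group) were injected ip with 5 mg/kg or 7.5 mg/kg of the parent drugs, or equimolar esters, in 1% lactic acid. Wall descending test: the time for a rat hanging on the cage wall to move its hind legs to the floor was recorded, with a 120 s maximum. Rats were tested every 30 min up to 420 min post-dose.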

For data set [7], the system named is Rattus norvegicus. Put plainly: Increase in prolactin level in Wistar rat plasma at 5 to 20 mg/kg, po after 90 to 180 mins relative to control. Type of data set: functional, organism-based. The method in brief: (§4)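 Five groups of male Wistar rats (4/group) were gavaged with 1% lactic acid vehicle, 5, 10 or 20 mg/kg, or equimolar 7, 14 or 28 mg/kg of the ester salt. Orbital-vein plasma was sampled under light ether at 0, 90 and 180 min and prolactin assayed by double-antibody RIA. Comparison was by t test against control and time 0.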

In data set [8] the test system is Rattus norvegicus. Put plainly: Increase in prolactin level in Wistar rat plasma at 7 to 28 mg/kg, po after 90 to 180 mins relative to control. Type of data set: functional, organism-based. The method in brief: as §4
For data set [9], the system named is Rattus norvegicus. The data set is described as follows: Decrease in sedation in Wistar rat at 5 to 20 mg/kg, po. It counts as functional, organism-based. The method in brief: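 Male Wistar rats (150–230 g) were dosed by gavage. During catalepsy testing, sedation/alertness was recorded double-blind. The ip study used this scale: 0 active mobile; * calm and mobile; ** calm and immobile; *** ataxic and non-alert.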

In data set [10] the test system is Rattus norvegicus. The data set is described as follows: Reduction of cataleptic behavior in Wistar rat at 5 to 20 mg/kg, po by bar test. Type of data set: functional, organism-based. The method in brief:
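Rats were gavaged with 5, 10 or 20 mg/kg or equimolar doses, and catalepsy was scored 4 h post-dose; a time course was run at 5 and 10 mg/kg. Bar test: forelimbs rested on a 5.5 cm bar, and the time to descend to the surface was recorded. Rats were tested individually, hourly, with a 120 s cutoff.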

For data set [11], the system named is Rattus norvegicus. The data set is described as follows: Reduction of D-amphetamine-induced hyperactivity in Wistar rat assessed as reduction of wall-climbing at 2.5 mg/kg, po. Type of data set: functional, organism-based. Also on record: dose 2.5 mg/kg. The method, boiled down: (§5)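 Male Wistar rats (six/group) were dosed po with 1% lactic acid vehicle (two groups), 2.5 mg/kg or equimolar test agent, or GABA at 1 mg/kg. After 90 min, all groups except one vehicle group received D-amphetamine (2.0 mg/kg ip). Rats were placed singly in barrels, and after 30 min head movements and wall-climbing attempts over 120 s were counted double-blind.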

Data set [12] deals with Rattus norvegicus. The data set is described as follows: Reduction of D-amphetamine-induced hyperactivity in Wistar rat assessed as reduction of head movements at 2.5 mg/kg, po. Type of data set: functional, organism-based. Also on record: dose 2.5 mg/kg. The method, boiled down:
as §5

Data set [13] relates to Rattus norvegicus. Put plainly: Inhibition of D-amphetamine-induced hyperactivity in Wistar rat at 2.5 mg/kg, po. Type of data set: functional, organism-based. Also on record: dose 2.5 mg/kg. The method, boiled down:
as §5

The test system of data set [14] is Rattus norvegicus. Put plainly: Toxicity assessed as induction of cataleptic extrapyramidal symptoms in orally dosed Wistar rat by bar test. Conditions: in vivo, po.
Data set [15] has as its system Rattus norvegicus. Put plainly: Toxicity assessed as induction of cataleptic extrapyramidal symptoms in Wistar rat at 7.5 mg/kg, ip after 7 hrs by wall descending test. Also on record: dose 7.5 mg/kg, route intraperitoneal. Conditions: in vivo. It counts as organism-based. The method in brief:
as §3

Active and inactive are the calls of the source.

Regarding `OCCN1CCN(CCCN2c3ccccc3Sc3ccc(C(F)(F)F)cc32)CC1` [FLUPHENAZINE], the result in the data set on Rattus norvegicus [1] and in the data set on Rattus norvegicus [2] was Active. Besides, the Activity entry with Rattus norvegicus [3] is recorded as “Toxic”.
Take `Cl.NCCCC(=O)OCCN1CCN(CCCN2c3ccccc3Sc3ccc(Cl)cc32)CC1` [BL-1020]: the result with Rattus norvegicus [4], in the data set with Rattus norvegicus [5], with Rattus norvegicus [7], in the data set with Rattus norvegicus [8], with Rattus norvegicus [9] and in the data set with Rattus norvegicus [10] was Active. Further, the outcome with Rattus norvegicus [11] and in the data set with Rattus norvegicus [12] was Active. The Activity result in the data set with Rattus norvegicus [6] is “Non-toxic”.
As for `OCCN1CCN(CCCN2c3ccccc3Sc3ccc(Cl)cc32)CC1` [PERPHENAZINE], the outcome with Rattus norvegicus [4], in the data set on Rattus norvegicus [5] and with Rattus norvegicus [13] was Active. In addition, the values for the Activity result in the data set with Rattus norvegicus [6] and in the data set on Rattus norvegicus [14] were “Toxic” and “Dose-dependent effect”, respectively.
`Cl.NCCCC(=O)OCCN1CCN(CCCN2c3ccccc3Sc3ccc(C(F)(F)F)cc32)CC1`: the result in the data set on Rattus norvegicus [1] and in the data set with Rattus norvegicus [2] was Active. Moreover, the Activity entry in the data set on Rattus norvegicus [15] is “Non-toxic”.

Values taken from ChEMBL document CHEMBL1149905, “A mutual prodrug ester of GABA and perphenazine exhibits antischizophrenic efficacy with diminished extrapyramidal effects” (J Med Chem, 2008).
